Experimental data published in ChEMBL document CHEMBL1148372 (J Med Chem, 2004).
pEC50, pKi: −log10 of the molar value.

What was measured:
[1] = target: T1, D(4) dopamine receptor (Homo sapiens) (UniProt P21917); experiment: In vitro efficacy tested on human Dopamine receptor D4.4 were co-expressed with GRqo5 in HEK293 cells using FLIPR assay (Efficacy relative to 10 uM dopamine); type: cell-based
T1 sequence (whole entry): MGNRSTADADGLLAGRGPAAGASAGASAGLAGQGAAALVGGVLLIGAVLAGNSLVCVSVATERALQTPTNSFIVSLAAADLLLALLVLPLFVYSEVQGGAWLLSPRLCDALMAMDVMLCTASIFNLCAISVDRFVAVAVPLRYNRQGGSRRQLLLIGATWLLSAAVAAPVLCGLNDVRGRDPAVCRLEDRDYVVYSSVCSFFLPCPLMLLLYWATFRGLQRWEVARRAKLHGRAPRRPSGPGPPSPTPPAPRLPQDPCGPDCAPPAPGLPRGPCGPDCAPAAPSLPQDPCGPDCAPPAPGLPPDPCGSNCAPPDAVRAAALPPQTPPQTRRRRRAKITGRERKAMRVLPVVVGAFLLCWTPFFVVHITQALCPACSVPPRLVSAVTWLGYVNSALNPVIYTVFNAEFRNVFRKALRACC
Summary of the method: (§1)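 HEK293 cells coexpressing human D4.4 receptor and Gαqo5, plated at 20 000 cells/well and grown 2 days. Loaded 1 h at 23 °C with 4 µM Fluo-4 plus 0.04% Pluronic F-127 in DPBS, washed four times. Compound added, fluorescence read over 3 min.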

Rattus norvegicus [2] = experiment: In vivo maximal effective dose tested in rats for erection 60 min after subcutaneous administration; type: functional
Summary of the method: (§2)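 Conscious male Wistar rats, adapted 60 min to a dim red-lit room, tested between 9:00 a.m. and 3:00 p.m. Dosed subcutaneously, then caged singly and observed directly for 60 min. Percent incidence is the share of animals with one or more erections; 8–30 animals per group. Maximally effective dose is the dose giving peak incidence, with significance versus control.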

Rattus norvegicus [3] = experiment: In vivo maximal penile erection in rats 60 min after subcutaneous administration; type: functional; summary of the method: as §2
D(4) dopamine receptor [4] = target: T2, D(4) dopamine receptor (Homo sapiens, UniProt P21917); experiment: In vitro effective concentration tested on HEK293 cells co-transfected with human D4.4 receptor using FLIPR assay; type: cell-based
T2 sequence (P21917 whole entry): T1 sequence (whole entry)
Summary of the method: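 Human D4.4 receptor co-expressed with Gαqo5 in HEK293 cells, plated at 20 000 cells/well and grown 2 days. Loaded with 4 µM Fluo-4 and 0.04% Pluronic F-127 in DPBS with glucose and pyruvate for 1 h at 23 °C, then washed. Compound added and fluorescence read over 3 min on FLIPR. […] EC50 is the concentration giving half-maximal response.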

[5] = target: D(2) dopamine receptor (Rattus norvegicus) (UniProt P61169); experiment: In vitro efficacy tested on rat Dopamine receptor D2 were co-expressed with GRqo5 in HEK293 cells using FLIPR assay (Efficacy relative to 10 uM dopamine); type: cell-based
D(4) dopamine receptor [6] = target: T3, D(4) dopamine receptor (Rattus norvegicus, UniProt P30729); experiment: In vitro effective concentration tested on HEK293 cells co-transfected with rat Dopamine receptor D4 using FLIPR assay; type: cell-based
T3 sequence (P30729 whole entry): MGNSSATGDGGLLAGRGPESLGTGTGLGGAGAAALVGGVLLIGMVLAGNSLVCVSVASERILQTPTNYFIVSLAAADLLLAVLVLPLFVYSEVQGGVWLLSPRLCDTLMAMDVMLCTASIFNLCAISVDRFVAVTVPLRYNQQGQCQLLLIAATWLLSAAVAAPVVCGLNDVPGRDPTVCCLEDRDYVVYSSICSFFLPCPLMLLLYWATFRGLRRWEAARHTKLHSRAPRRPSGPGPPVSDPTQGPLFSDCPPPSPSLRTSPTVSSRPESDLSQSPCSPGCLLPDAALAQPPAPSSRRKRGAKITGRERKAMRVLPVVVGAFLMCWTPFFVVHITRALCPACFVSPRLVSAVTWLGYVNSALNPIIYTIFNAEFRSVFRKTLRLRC

D(4) dopamine receptor [7] = target: T2, D(4) dopamine receptor; experiment: In vitro EC50 tested on HEK293 cells co-transfected with human Dopamine receptor D4.4 using FLIPR assay; type: cell-based; summary of the method: as §1
[8] = Binding affinity tested against D4.2 receptor in Chinese hamster ovary cell line (CHO cells) using [3H]spiperone as a radioligand; type: cell-based, Cricetulus griseus

D(2) dopamine receptor (Rattus norvegicus), sequence (P61169 whole entry): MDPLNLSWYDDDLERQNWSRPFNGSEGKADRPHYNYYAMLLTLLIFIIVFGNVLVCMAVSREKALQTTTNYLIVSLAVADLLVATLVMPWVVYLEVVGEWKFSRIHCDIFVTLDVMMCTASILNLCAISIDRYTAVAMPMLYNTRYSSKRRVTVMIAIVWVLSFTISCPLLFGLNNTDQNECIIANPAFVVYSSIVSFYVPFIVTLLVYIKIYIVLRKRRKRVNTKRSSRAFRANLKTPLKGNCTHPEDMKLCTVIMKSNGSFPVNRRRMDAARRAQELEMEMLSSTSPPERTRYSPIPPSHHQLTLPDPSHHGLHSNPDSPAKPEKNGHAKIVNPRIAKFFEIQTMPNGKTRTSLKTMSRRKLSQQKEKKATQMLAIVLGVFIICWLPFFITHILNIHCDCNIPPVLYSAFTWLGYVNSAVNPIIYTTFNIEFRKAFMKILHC

pEC50 (D(4) dopamine receptor [7])	SMILES	Efficacy [1]	Effective dose (Rattus norvegicus [2])	Activity (Rattus norvegicus [3])	pEC50 (D(4) dopamine receptor [4])	Efficacy [5]	pEC50 (D(4) dopamine receptor [6])	pKi [8]
	C1=C(c2ccccn2)CCN(Cc2nc3ccccc3[nH]2)C1	63%	0.03 µM/kg	75%	7.96			
	CN1CCc2cccc3c2[C@H]1Cc1ccc(O)c(O)c1-3 [APOMORPHINE]		0.1 µM/kg	91%		103%	8.26	
7.51	c1ccc(N2CCN(Cc3nc4ccccc4[nH]3)CC2)cc1	33%	0.03 µM/kg	75%				7.48
	C1=C(c2ccccc2)CCN(Cc2nc3ccccc3[nH]2)C1	48%			6.64			
7.84	N#Cc1ccccc1N1CCN(Cc2nc3ccccc3[nH]2)CC1	46%	0.003 µM/kg	65%				
	NCCc1ccc(O)c(O)c1 [DOPAMINE]					100%	8.62	
